Measurements taken from ChEMBL document CHEMBL1136157, “Synthesis of 3a,4-dihydro-3H-[1]benzopyrano[4,3-c]isoxazoles, displaying combined 5-HT uptake inhibiting and alpha(2)-adrenoceptor antagonistic activities: a novel series of potential antidepressants” (Bioorg Med Chem Lett, 2003).

Key:
[1] = molecular target: Sodium-dependent serotonin transporter (Rattus norvegicus) (UniProt P31652); assay: In vivo effective dose required to inhibit p-chloroamphetamine induced excitation in rats upon subcutaneous administration; type: functional, organism-based
Procedure, shortened: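 Overnight-starved male Wistar rats (200–250 g) given test compound or solvent sc 1 h before p-chloroamphetamine (5 mg/10 mL/kg, sc). Excitation scored over a 15-min interval starting 45 min after pCA. A score <2 was the all-or-nothing criterion for inhibition (1.0% false positives, n>200). ED50 in mg/kg.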

[2] = molecular target: Adrenergic receptor alpha-2 (Rattus norvegicus) (UniProt P22086+P19328+P22909); assay: In vivo effective dose required to inhibit xylazine-induced loss of righting in rats upon subcutaneous administration; type: functional, organism-based
[3] = molecular target: T1, Alpha-2C adrenergic receptor (Homo sapiens, UniProt P18825); assay: In vitro binding affinity towards human adrenergic alpha-2C adrenergic receptor using [3H]rauwolscine
T1 sequence (P18825 whole entry): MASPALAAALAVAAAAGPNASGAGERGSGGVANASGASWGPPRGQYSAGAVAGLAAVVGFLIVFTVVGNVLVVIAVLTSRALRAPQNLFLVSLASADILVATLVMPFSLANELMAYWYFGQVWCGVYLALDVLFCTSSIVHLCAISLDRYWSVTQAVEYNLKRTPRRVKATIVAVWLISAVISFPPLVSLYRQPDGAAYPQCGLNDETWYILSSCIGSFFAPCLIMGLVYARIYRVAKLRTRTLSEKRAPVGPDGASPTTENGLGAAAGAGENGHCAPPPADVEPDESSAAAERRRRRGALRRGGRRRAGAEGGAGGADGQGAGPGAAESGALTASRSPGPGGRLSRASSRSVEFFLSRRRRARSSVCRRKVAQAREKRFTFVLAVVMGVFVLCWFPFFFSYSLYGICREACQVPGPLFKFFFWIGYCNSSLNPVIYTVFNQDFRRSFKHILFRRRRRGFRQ

[4] = molecular target: T2, Alpha-2B adrenergic receptor (Homo sapiens, UniProt P18089); assay: In vitro binding affinity towards human alpha-2B adrenergic receptor using [3H]rauwolscine
T2 sequence (P18089 whole entry): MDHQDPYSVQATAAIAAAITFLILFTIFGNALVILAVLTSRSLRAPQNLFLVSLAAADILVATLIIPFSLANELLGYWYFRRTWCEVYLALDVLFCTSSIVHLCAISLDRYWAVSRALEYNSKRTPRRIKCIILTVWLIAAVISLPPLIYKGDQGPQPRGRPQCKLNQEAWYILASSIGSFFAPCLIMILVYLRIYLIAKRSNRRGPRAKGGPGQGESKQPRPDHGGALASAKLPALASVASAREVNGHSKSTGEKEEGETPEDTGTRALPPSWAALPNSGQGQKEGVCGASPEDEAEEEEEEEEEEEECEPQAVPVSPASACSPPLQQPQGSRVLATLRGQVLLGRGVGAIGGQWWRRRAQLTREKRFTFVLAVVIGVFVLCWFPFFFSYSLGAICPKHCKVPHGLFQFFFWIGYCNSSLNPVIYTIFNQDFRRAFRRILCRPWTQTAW

[5] = molecular target: T3, Alpha-2A adrenergic receptor (Homo sapiens, UniProt P08913); assay: In vitro binding affinity towards human alpha-2A adrenergic receptor using [3H]rauwolscine
T3 sequence (P08913 whole entry): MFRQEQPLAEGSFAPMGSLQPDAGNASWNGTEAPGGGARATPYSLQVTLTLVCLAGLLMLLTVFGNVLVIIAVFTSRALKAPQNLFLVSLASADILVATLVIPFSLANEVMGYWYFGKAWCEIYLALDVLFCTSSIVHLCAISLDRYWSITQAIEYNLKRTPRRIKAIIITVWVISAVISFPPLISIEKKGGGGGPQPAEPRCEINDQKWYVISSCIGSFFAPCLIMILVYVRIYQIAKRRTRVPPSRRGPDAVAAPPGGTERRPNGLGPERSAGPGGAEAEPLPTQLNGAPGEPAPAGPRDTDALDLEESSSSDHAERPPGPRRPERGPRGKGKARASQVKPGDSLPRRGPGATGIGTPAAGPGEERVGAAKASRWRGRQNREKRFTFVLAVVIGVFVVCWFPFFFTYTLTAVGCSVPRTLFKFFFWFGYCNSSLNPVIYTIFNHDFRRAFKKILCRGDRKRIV

Sodium-dependent serotonin transporter (Rattus norvegicus), sequence (P31652 whole entry): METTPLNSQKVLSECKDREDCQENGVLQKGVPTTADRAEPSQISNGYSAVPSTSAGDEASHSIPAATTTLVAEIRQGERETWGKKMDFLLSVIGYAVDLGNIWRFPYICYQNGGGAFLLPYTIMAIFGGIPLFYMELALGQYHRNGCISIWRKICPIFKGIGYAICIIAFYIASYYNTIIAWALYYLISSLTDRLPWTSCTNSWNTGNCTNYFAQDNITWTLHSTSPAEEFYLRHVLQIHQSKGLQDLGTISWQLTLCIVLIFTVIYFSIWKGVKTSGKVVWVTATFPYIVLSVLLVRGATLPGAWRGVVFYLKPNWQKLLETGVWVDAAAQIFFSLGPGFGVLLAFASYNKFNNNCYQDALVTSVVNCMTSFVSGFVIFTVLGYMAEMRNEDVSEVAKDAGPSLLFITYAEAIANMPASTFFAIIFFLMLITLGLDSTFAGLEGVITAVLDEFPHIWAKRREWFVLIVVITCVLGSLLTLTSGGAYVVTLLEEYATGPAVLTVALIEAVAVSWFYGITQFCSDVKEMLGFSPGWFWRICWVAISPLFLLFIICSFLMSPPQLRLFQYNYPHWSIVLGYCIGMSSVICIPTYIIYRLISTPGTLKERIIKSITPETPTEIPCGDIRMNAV

| SMILES | ED50 [1] [mg/kg] | ED50 [2] [mg/kg] | Ki [3] [nM] | Ki [4] [nM] | Ki [5] [nM] |
| --- | --- | --- | --- | --- | --- |
| COc1cc2c(cc1OC)C1=NO[C@@H](CN3CCN(C/C=C\c4ccccc4)CC3)[C@@H]1CO2 | 10 | – | – | – | – |
| COc1cc2c(cc1OC)C1=NO[C@@H](CN3CCN(C/C=C/c4ccccc4)CC3)[C@@H]1CO2 (stereo in doubt; (-)5) [listing 1 of 2 here] | 2.5 | 5 | – | – | – |
| COc1cc2c(cc1OC)C1=NO[C@@H](CN3CCN(Cc4ccc5ccccc5c4)CC3)[C@@H]1CO2 (stereo in doubt; (-)15h) [listing 1 of 2 here] | – | – | 9.5 | 95 | – |
| COc1cc2c(cc1OC)C1=NOC(CN3CCN(C/C=C/c4ccccc4)CC3)C1CO2 (centres undefined) | 0.76 | 2.5 | – | 42 | – |
| COc1cc2c(cc1OC)C1=NOC(CN3CCN(Cc4cc5ccccc5s4)CC3)C1CO2 (centres undefined) | 2.5 | > 10 | 89 | > 1000 | 98 |
| C(=C\c1ccccc1)/CN1CCN(CC2ON=C3c4ccccc4OCC32)CC1 (centres undefined) | 5 | 2 | 1.7 | 2 | – |
| COc1cc2c(cc1OC)C1=NO[C@@H](CN3CCN(C/C=C(\C)c4ccccc4)CC3)[C@@H]1CO2 (stereo in doubt; (+)15g) [listing 1 of 2 here] | 0.5 | 0.32 | – | – | – |
| COc1cc2c(cc1OC)C1=NOC(CN3CCN(Cc4cccc5ccccc45)CC3)C1CO2 (centres undefined) | 3.2 | > 10 | 89 | > 1000 | 234 |
| Fc1ccc2c(c1)CC(CC1CN=CN1)C2 (centres undefined) | 2 | 2.7 | 19 | 23 | – |
| COc1cc2c(cc1OC)C1=NOC(CN3CCN(CCc4ccccc4)CC3)C1CO2 (centres undefined) | 10 | > 10 | 89 | > 1000 | 234 |
| COc1cc2c(cc1OC)C1=NO[C@@H](CN3CCN(C/C(C)=C/c4ccccc4)CC3)[C@@H]1CO2 (stereo in doubt; (+)15f) [listing 1 of 2 here] | – | – | 0.1 | 3 | – |
| COc1cc2c(cc1OC)C1=NO[C@@H](CN3CCN(C/C=C/c4ccccc4)CC3)[C@@H]1CO2 (stereo in doubt; (-)5) [listing 2 of 2 here] | – | – | – | 42 | – |
| COc1cc2c(cc1OC)C1=NO[C@@H](CN3CCN(Cc4ccc5ccccc5c4)CC3)[C@@H]1CO2 (stereo in doubt; (+)15h) [listing 1 of 2 here] | 0.08 | 6.1 | – | – | – |
| COc1cc2c(cc1OC)C1=NOC(CN3CCN(CCC(=O)c4ccccc4)CC3)C1CO2 (centres undefined) | – | – | 5.3 | – | 12 |
| COc1cc2c(cc1OC)C1=NO[C@@H](CN3CCN(C/C(C)=C/c4ccccc4)CC3)[C@@H]1CO2 (stereo in doubt; (-)15f) [listing 1 of 2 here] | – | – | 1.4 | 15 | – |
| COc1ccc2c(c1)C1=NOC(CN3CCN(C/C=C/c4ccccc4)CC3)C1CO2 (centres undefined) | 5 | 2.5 | 2.3 | 12 | 0.8 |
| COc1cc2c(cc1OC)C1=NOC(CN3CCN(Cc4ccc5ncccc5c4)CC3)C1CO2 (centres undefined) | 0.63 | 5 | 36 | 721 | 117 |
| COc1cc2c(cc1OC)C1=NOC(CN3CCN(Cc4csc5ccccc45)CC3)C1CO2 (centres undefined) | – | – | 13 | 370 | 66 |

| SMILES | ED50 [1] [mg/kg] | ED50 [2] [mg/kg] | Ki [3] [nM] | Ki [4] [nM] | Ki [5] [nM] |
| --- | --- | --- | --- | --- | --- |
| COc1cc2c(cc1OC)C1=NO[C@@H](CN3CCN(C/C=C/c4ccccc4)CC3)[C@@H]1CO2 (stereo in doubt; (+)5) [listing 1 of 2 here] | 0.51 | 2.5 | – | – | – |
| COc1cc2c(cc1OC)C1=NO[C@@H](CN3CCN(C/C(C)=C/c4ccccc4)CC3)[C@@H]1CO2 (stereo in doubt; (+)15f) [listing 2 of 2 here] | – | 3.1 | – | – | – |
| COc1ccc2c(c1)OCC1C2=NOC1CN1CCN(C/C=C/c2ccccc2)CC1 (centres undefined) | 1.4 | 2 | 1.9 | 16 | – |
| COc1cc2c(cc1OC)C1=NO[C@@H](CN3CCN(C/C=C(\C)c4ccccc4)CC3)[C@@H]1CO2 (stereo in doubt; (-)15g) [listing 1 of 2 here] | – | – | 10 | 405 | – |
| COc1cc2c(cc1OC)C1=NO[C@@H](CN3CCN(Cc4ccc5ccccc5c4)CC3)[C@@H]1CO2 (stereo in doubt; (+)15h) [listing 2 of 2 here] | – | – | 0.8 | 14 | – |
| COc1cc2c(cc1OC)C1=NO[C@@H](CN3CCN(C/C(C)=C/c4ccccc4)CC3)[C@@H]1CO2 (stereo in doubt; (-)15f) [listing 2 of 2 here] | – | > 10 | – | – | – |
| COc1cc2c(cc1OC)C1=NO[C@@H](CN3CCN(C/C=C(\C)c4ccccc4)CC3)[C@@H]1CO2 (stereo in doubt; (+)15g) [listing 2 of 2 here] | – | – | 0.2 | 14 | – |
| COc1cc2c(cc1OC)C1=NOC(CN3CCN(Cc4cnc5ccccc5c4)CC3)C1CO2 (centres undefined) | 5 | 5 | 30 | > 1000 | 34 |
| COc1cc2c(cc1OC)C1=NO[C@@H](CN3CCN(C/C=C/c4ccccc4)CC3)[C@@H]1CO2 (stereo in doubt; (+)5) [listing 2 of 2 here] | – | – | – | 14 | – |
| COc1cc2c(cc1OC)C1=NOC(CN3CCN(Cc4ccccc4)CC3)C1CO2 (centres undefined) | 8 | > 10 | 89 | 995 | 186 |
| COc1cc2c(cc1OC)C1=NOC(CN3CCN(C/C=C(\C)c4ccccc4)CC3)C1CO2 (centres undefined) | 0.2 | 2.5 | 0.6 | 31 | – |
| COc1cc2c(cc1OC)C1=NOC(CN3CCN(CCCc4ccccc4)CC3)C1CO2 (centres undefined) | 5 | 2.5 | 1.9 | 42 | 26 |
| COc1cc2c(cc1OC)C1=NO[C@@H](CN3CCN(C/C=C(\C)c4ccccc4)CC3)[C@@H]1CO2 (stereo in doubt; (-)15g) [listing 2 of 2 here] | > 10 | > 10 | – | – | – |
| COc1cc2c(cc1OC)C1=NO[C@@H](CN3CCN(Cc4ccc5ccccc5c4)CC3)[C@@H]1CO2 (stereo in doubt; (-)15h) [listing 2 of 2 here] | 1.5 | 10 | – | – | – |
| COc1cc2c(cc1OC)C1=NOC(CN3CCN(C/C(C)=C/c4ccccc4)CC3)C1CO2 (centres undefined) | – | 1 | 0.2 | 7.5 | – |
| COc1cc2c(cc1OC)C1=NOC(CN3CCN(Cc4ccc5ccccc5c4)CC3)C1CO2 (centres undefined) | 0.79 | 5 | 3.1 | 49 | – |
| COc1cccc2c1CCC[C@H]2CN(C)CCc1ccc2ccoc2c1 | 10 | > 10 | 2.1 | 11 | – |
